From ChEMBL document CHEMBL2380295, “Structure-activity studies on the side chain of a simplified analog of aplysiatoxin (aplog-1) with anti-proliferative activity” (Bioorg Med Chem, 2013)

Columns and labels:
[1] = Cytotoxicity against human Raji cells assessed as cell viability at 10^-6 M; format: cell-based; details: read-out: Activity
Mus musculus = organism: Mus musculus; test: Toxicity in ICR mouse assessed as development of tumors at 8.5 nmol treated twice a week from week 1 to week 20; format: organism-based; details: in vivo
Method in brief: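 Mouse skin two-stage carcinogenesis: initiation by a single application of 390 nmol DMBA. From one week later, 8.5 nmol test compound was applied twice weekly from week 1 to week 20. The control group received DMBA then 1.7 nmol TPA twice weekly. Tumor development was monitored over time.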

[2] = Cytotoxicity against human Raji cells assessed as cell viability at 10^-7 M; format: cell-based; details: read-out: Activity
Human gammaherpesvirus 4 [3] = test: Induction of EBV-early antigen expressed in human Raji cells at 10^-6 M after 48 hrs by immunofluorescence assay relative to control; format: organism-based; details: human gammaherpesvirus 4, raji, 1 µM
Method in brief: (§1)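 Raji B-lymphoblastoid cells (5 × 10^5/mL) in RPMI 1640 with 10% FBS, with 4 mM sodium n-butyrate as synergist and test compound at 10^-7 or 10^-6 M (final DMSO 0.4%). Incubated 48 h at 37 °C under 5% CO2. Smears were stained by indirect immunofluorescence using NPC patient serum and FITC anti-human IgG. At least 500 cells counted; % EA-positive recorded; n = 3, SEM.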

Human gammaherpesvirus 4 [4] = test: Induction of EBV-early antigen expressed in human Raji cells at 10^-7 M after 48 hrs by immunofluorescence assay relative to control; format: organism-based; details: human gammaherpesvirus 4, raji, 0.1 µM; method in brief: as §1
PC-3 = test: Growth inhibition of human PC3 cells after 48 hrs by sulforhodamine B assay; format: functional; details: PC-3, 48 h
Method in brief: (§2)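 Yamori 39-line human cancer panel, NCI method with modifications. Cells plated in RPMI 1640 plus 5% FBS, attached overnight, then exposed 48 h to compound at 10^-8, 10^-7, 10^-6, 10^-5 and 10^-4 M. Sulforhodamine B staining read at 525 nm; % growth = 100[(T−T0)/(C−T0)] from duplicate-point averages, with T0 the time-zero absorbance. GI50 is the concentration giving 50.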

DU-145 = test: Growth inhibition of human DU145 cells after 48 hrs by sulforhodamine B assay; format: functional; details: DU-145, 48 h; method in brief: as §2
MKN-74 = test: Growth inhibition of human MKN74 cells after 48 hrs by sulforhodamine B assay; format: functional; details: MKN-74, 48 h; method in brief: as §2
MKN-28 = test: Growth inhibition of human MKN28 cells after 48 hrs by sulforhodamine B assay; format: functional; details: MKN-28, 48 h; method in brief: as §2
MKN-45 = test: Growth inhibition of human MKN45 cells after 48 hrs by sulforhodamine B assay; format: functional; details: MKN-45, 48 h; method in brief: as §2
MKN-7 = test: Growth inhibition of human MKN7 cells after 48 hrs by sulforhodamine B assay; format: functional; details: MKN-7, 48 h; method in brief: as §2
St-4 = test: Growth inhibition of human St-4 cells after 48 hrs by sulforhodamine B assay; format: functional; details: St-4, 48 h; method in brief: as §2
[5] = Growth inhibition of human MKN1 cells after 48 hrs by sulforhodamine B assay; format: functional; details: MKN-1, 48 h; method in brief: as §2
[6] = Growth inhibition of human RXF631L cells after 48 hrs by sulforhodamine B assay; format: functional; details: RXF 631, 48 h; method in brief: as §2
ACHN = test: Growth inhibition of human ACHN cells after 48 hrs by sulforhodamine B assay; format: functional; method in brief: as §2
OVCAR-8 = test: Growth inhibition of human OVCAR8 cells after 48 hrs by sulforhodamine B assay; format: functional; details: OVCAR-8, 48 h; method in brief: as §2
SK-OV-3 = test: Growth inhibition of human SKOV3 cells after 48 hrs by sulforhodamine B assay; format: functional; details: SK-OV-3, 48 h; method in brief: as §2
OVCAR-5 = test: Growth inhibition of human OVCAR5 cells after 48 hrs by sulforhodamine B assay; format: functional; details: OVCAR-5, 48 h; method in brief: as §2
OVCAR-3 = test: Growth inhibition of human OVCAR3 cells after 48 hrs by sulforhodamine B assay; format: functional; details: OVCAR-3, 48 h; method in brief: as §2
OVCAR-4 = test: Growth inhibition of human OVCAR4 cells after 48 hrs by sulforhodamine B assay; format: functional; details: OVCAR-4, 48 h; method in brief: as §2
DMS-114 = test: Growth inhibition of human DMS114 cells after 48 hrs by sulforhodamine B assay; format: functional; details: DMS-114, 48 h; method in brief: as §2
LOX IMVI = test: Growth inhibition of human LOXIMVI cells after 48 hrs by sulforhodamine B assay; format: functional; method in brief: as §2
A549 = test: Growth inhibition of human A549 cells after 48 hrs by sulforhodamine B assay; format: functional; details: A549, 48 h; method in brief: as §2
DMS-273 = test: Growth inhibition of human DMS273 cells after 48 hrs by sulforhodamine B assay; format: functional; details: DMS-273, 48 h; method in brief: as §2
NCI-H460 = test: Growth inhibition of human NCI-H460 cells after 48 hrs by sulforhodamine B assay; format: functional; details: NCI-H460, 48 h; method in brief: as §2
NCI-H226 = test: Growth inhibition of human NCI-H226 cells after 48 hrs by sulforhodamine B assay; format: functional; details: NCI-H226, 48 h; method in brief: as §2
NCI-H522 = test: Growth inhibition of human NCI-H522 cells after 48 hrs by sulforhodamine B assay; format: functional; details: NCI-H522, 48 h; method in brief: as §2
HCT-116 = test: Growth inhibition of human HCT116 cells after 48 hrs by sulforhodamine B assay; format: functional; details: HCT-116, 48 h; method in brief: as §2
NCI-H23 = test: Growth inhibition of human NCI-H23 cells after 48 hrs by sulforhodamine B assay; format: functional; details: NCI-H23, 48 h; method in brief: as §2
HCT-15 = test: Growth inhibition of human HCT15 cells after 48 hrs by sulforhodamine B assay; format: functional; details: HCT-15, 48 h; method in brief: as §2
KM12 = test: Growth inhibition of human KM12 cells after 48 hrs by sulforhodamine B assay; format: functional; details: KM12, 48 h; method in brief: as §2
HT-29 = test: Growth inhibition of human HT-29 cells after 48 hrs by sulforhodamine B assay; format: functional; details: HT-29, 48 h; method in brief: as §2
SNB-78 = test: Growth inhibition of human SNB78 cells after 48 hrs by sulforhodamine B assay; format: functional; details: SNB-78, 48 h; method in brief: as §2
[7] = Growth inhibition of human HCC2998 cells after 48 hrs by sulforhodamine B assay; format: functional; details: HCC 2998, 48 h; method in brief: as §2
SF-539 = test: Growth inhibition of human SF539 cells after 48 hrs by sulforhodamine B assay; format: functional; details: SF-539, 48 h; method in brief: as §2
SNB-75 = test: Growth inhibition of human SNB75 cells after 48 hrs by sulforhodamine B assay; format: functional; details: SNB-75, 48 h; method in brief: as §2
SF-295 = test: Growth inhibition of human SF295 cells after 48 hrs by sulforhodamine B assay; format: functional; details: SF-295, 48 h; method in brief: as §2
U-251 = test: Growth inhibition of human U251 cells after 48 hrs by sulforhodamine B assay; format: functional; details: U-251, 48 h; method in brief: as §2
SF-268 = test: Growth inhibition of human SF268 cells after 48 hrs by sulforhodamine B assay; format: functional; details: SF-268, 48 h; method in brief: as §2
MCF7 = test: Growth inhibition of human MCF7 cells after 48 hrs by sulforhodamine B assay; format: functional; details: MCF7, 48 h; method in brief: as §2
MDA-MB-231 = test: Growth inhibition of human MDA-MB-231 cells after 48 hrs by sulforhodamine B assay; format: functional; details: MDA-MB-231, 48 h; method in brief: as §2
[8] = Growth inhibition of human BSY1 cells after 48 hrs by sulforhodamine B assay; format: functional; details: BSY-1, 48 h; method in brief: as §2
[9] = Growth inhibition of human HBC5 cells after 48 hrs by sulforhodamine B assay; format: functional; details: HBC5, 48 h; method in brief: as §2
[10] = Growth inhibition of human HBC4 cells after 48 hrs by sulforhodamine B assay; format: functional; details: HBC4, 48 h; method in brief: as §2
[11] = Octanol-water partition coefficient, log P of the compound by HPLC analysis; format: physicochemical
Method in brief: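 log P was estimated from HPLC retention, with column dead time measured using unretained formamide.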

[12] = target: T1, Protein kinase C delta type (Homo sapiens, UniProt Q05655); test: Inhibition of [3H]PDBu binding to PKCdelta-C1A domain peptide (unknown origin)
Method in brief: (§3)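 Competitive [3H]PDBu binding used 14 or 40 nM PKCδ C1 peptide and 20 nM [3H]PDBu (19.6 Ci/mmol), in 50 mM Tris-maleate (pH 7.4 at 4 °C) with 50 µg/mL phosphatidylserine, 3 mg/mL bovine γ-globulin and varied inhibitor concentrations. IC50 was taken as 50% inhibition of specific binding. Ki was derived by the Sharkey–Blumberg method.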

[13] = target: T1, Protein kinase C delta type; test: Inhibition of [3H]PDBu binding to PKCdelta-C1B domain peptide (unknown origin); method in brief: as §3

T1 sequence (Q05655 whole entry, the tested form may be a part): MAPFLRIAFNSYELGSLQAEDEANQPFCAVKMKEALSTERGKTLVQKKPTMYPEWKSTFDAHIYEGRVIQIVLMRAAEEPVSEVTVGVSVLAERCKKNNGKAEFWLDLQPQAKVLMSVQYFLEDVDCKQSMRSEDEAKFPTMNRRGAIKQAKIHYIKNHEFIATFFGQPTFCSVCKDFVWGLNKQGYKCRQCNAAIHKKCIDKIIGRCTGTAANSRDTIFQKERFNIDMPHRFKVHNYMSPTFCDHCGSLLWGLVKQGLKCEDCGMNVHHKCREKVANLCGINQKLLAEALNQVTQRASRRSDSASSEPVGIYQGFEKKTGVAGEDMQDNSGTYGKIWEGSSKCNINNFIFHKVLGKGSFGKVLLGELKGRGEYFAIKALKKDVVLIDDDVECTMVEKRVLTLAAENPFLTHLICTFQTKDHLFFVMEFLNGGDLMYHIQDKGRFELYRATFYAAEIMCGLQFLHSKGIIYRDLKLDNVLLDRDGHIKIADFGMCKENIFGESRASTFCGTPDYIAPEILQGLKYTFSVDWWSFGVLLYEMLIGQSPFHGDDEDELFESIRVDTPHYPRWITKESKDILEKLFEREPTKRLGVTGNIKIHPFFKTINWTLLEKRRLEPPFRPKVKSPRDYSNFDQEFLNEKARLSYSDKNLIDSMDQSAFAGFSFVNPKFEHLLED

## CC1(C)CC[C@@H]2CC(=O)O[C@@H](CO)CC(=O)O[C@@H]3C[C@@H](CCCCc4cc(O)ccc4Br)O[C@@]1(C3)O2
[1]
  viability at 1 µM: 40%
Mus musculus
  Activity: Non-toxic
[2]
  viability at 0.1 µM: 50%
Human gammaherpesvirus 4 [3]
  Activity: 1.9%
Human gammaherpesvirus 4 [4]
  Activity: 1.8%
PC-3
  GI50: 2950 nM
DU-145
  GI50: 11.5 µM
MKN-74
  GI50: 13.8 µM
MKN-28
  GI50: 12 µM
MKN-45
  GI50: 1820 nM
MKN-7
  GI50: 6.92 µM
St-4
  GI50: 955 nM
[5]
  GI50: 11.7 µM
[6]
  GI50: 16.2 µM
ACHN
  GI50: 5.13 µM
OVCAR-8
  GI50: 16.2 µM
SK-OV-3
  GI50: 15.5 µM
OVCAR-5
  GI50: 7.76 µM
OVCAR-3
  GI50: 13.5 µM
OVCAR-4
  GI50: 14.5 µM
DMS-114
  GI50: 12.6 µM
LOX IMVI
  GI50: 794 nM
A549
  GI50: 5.01 µM
DMS-273
  GI50: 11.7 µM
NCI-H460
  GI50: 1660 nM
NCI-H226
  GI50: 11.7 µM
NCI-H522
  GI50: 13.5 µM
HCT-116
  GI50: 10.7 µM
NCI-H23
  GI50: 11.5 µM
HCT-15
  GI50: 15.5 µM
KM12
  GI50: 4.27 µM
HT-29
  GI50: 13.2 µM
SNB-78
  GI50: 15.5 µM
[7]
  GI50: 794 nM
SF-539
  GI50: 11 µM
SNB-75
  GI50: 12.3 µM
SF-295
  GI50: 5.5 µM
U-251
  GI50: 12.6 µM
SF-268
  GI50: 12.6 µM
MCF7
  GI50: 18.2 µM
MDA-MB-231
  GI50: 468 nM
[8]
  GI50: 2630 nM
[9]
  GI50: 15.8 µM
[10]
  GI50: 97.7 nM
[11]
  logP: 4
[12]
  Ki: 66 nM
[13]
  Ki: 3.5 nM
